By IC50 is commonly meant the concentration at which inhibition is half-maximal. By CC50 is commonly meant the concentration that lowers cell viability or growth by half.

The source made the active and inactive calls. The calls are words filed in the database; no cut-off is given here. Bounds are passed on as bounds.

This note sets out measurements from ChEMBL document CHEMBL4699606, “New type of anti-influenza agents based on benzo[d][1,3]dithiol core” (Bioorg Med Chem Lett, 2020).

Data set [1] can be described thus: Selectivity index, ratio of CC50 for dog MDCK cells to IC50 for Influenza A virus (A/California/07/09(H1N1)) pdm09 infected in MDCK cells. It is filed as toxicity, cell-based. The conditions noted are these: read-out: Ratio CC50/IC50.
A short description of data set [2]: Antiviral activity against Influenza A virus (A/California/07/09(H1N1))pdm09 infected in MDCK cells assessed as reduction in viral replication preincubated with compound for 1 hr followed by viral infection and measured after viral cultivation for 48 hrs by hemagglutination test. It is filed as functional, cell-based, Influenza A virus (A/California/07/2009(H1N1)).

Data set [3] is described as follows: Cytotoxicity against dog MDCK cells assessed as reduction in cell viability by MTT assay. It is filed as cell-based, Canis lupus familiaris.
For data set [4], the system named is Influenza A virus (A/California/07/2009(H1N1)). Description: Inhibition of Influenza A virus (A/California/07/09(H1N1))pdm09 hemagglutinin receptor binding activity.
A further data set relates to MDCK. In words: Antiviral activity against Influenza A virus (A/California/07/09(H1N1))pdm09 infected in MDCK cells assessed as suppression of viral replication at early stage of viral cycle after 2 hpi by time of addition assay. In kind it is functional, cell-based. The following applies: Influenza A virus (A/California/07/2009(H1N1)), time 2.0 hrs. The gist of the method:
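Time-of-addition study in MDCK cells. Compound added at set times relative to infection (time 0 = moment of infection). Read-out was the infectious activity of viral progeny, assayed in MDCK cells.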

Data set [5] concerns Influenza A virus (A/California/07/2009(H1N1)). In words: Anti-membranotropic activity against Influenza A virus (A/California/07/09(H1N1))pdm09 hemagglutinin assessed as inhibition of HA-driven chicken erythrocytes membrane fusion incubated for 30 mins by fusogenic activity assay. In short, it runs like this: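 Compound mixed with virus and held 30 min at room temperature, then combined with 0.75% chicken erythrocytes at +4 °C. Fusion was triggered with MES buffer at pH 5.0. After erythrocytes sedimented, haemoglobin released by membrane lysis was read as optical density at 405 nm.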

Regarding `O=C(CCN1CCCC1)Nc1cc(C(F)(F)F)cc2sc(=O)sc12`, the selectivity ratio in data set [1] amounted to 12. In data set [2], the IC50 came to 6 µM. Also, the CC50 in data set [3] amounted to 75 µM.

Turning to `O=C(Nc1cc(C(F)(F)F)cc2sc(=O)sc12)C(F)(F)F`, the selectivity ratio in data set [1] was 12. The IC50 in data set [2] was found to be 0.2 µM. For the same compound, the CC50 in data set [3] is 2.2 µM.

In the case of `O=C(CN1CCCCC1)Nc1cc(C(F)(F)F)cc2sc(=O)sc12`, in data set [4], the inhibition result was “inactive”. The selectivity ratio in data set [1] worked out at 29. The half-maximal inhibitory concentration (IC50) in data set [2] amounted to 18 µM. Also, the CC50 in data set [3] was 532 µM. Also, the outcome in the data set with MDCK was Active. For the same compound, the inhibition entry in data set [5] is “Dose-dependent effect”.

On to `CC(=O)Nc1cc(C(F)(F)F)cc2sc(=O)sc12`, for which the selectivity ratio in data set [1] amounted to 3. Moreover, the IC50 in data set [2] is 38 µM. Also, the CC50 in data set [3] was 95 µM.

Consider `NC(=O)c1ncn([C@@H]2O[C@H](CO)[C@@H](O)[C@H]2O)n1` [RIBAVIRIN], for which the selectivity ratio in data set [1] is 48. In addition, the IC50 in data set [2] amounted to 44 µM. Further, the CC50 in data set [3] was > 2130 µM.

On to `CC(N)C12CC3CC(CC(C3)C1)C2` (stereo not given) [RIMANTADINE], for which the selectivity ratio in data set [1] came out at 9. Besides, in data set [2], the IC50 amounted to 41 µM.

Turning to `O=C(CN1CCOCC1)Nc1cc(C(F)(F)F)cc2sc(=O)sc12`, the selectivity ratio in data set [1] worked out at 3. In addition, in data set [2], the IC50 amounted to 5 µM. Also, in data set [3], the CC50 turned out to be 13 µM.

In the case of `O=C(CCN1CCCCC1)Nc1cc(C(F)(F)F)cc2sc(=O)sc12`, the selectivity ratio in data set [1] is 1. Also, in data set [2], the IC50 is > 28.2 µM. Moreover, in data set [3], the CC50 came to 34 µM.

As for `Nc1cc(C(F)(F)F)cc2sc(=O)sc12`, the selectivity ratio in data set [1] was 11. Further, in data set [2], the IC50 is 19 µM. In data set [3], the CC50 stood at 212 µM.

Regarding `O=C(CN1CCCC1)Nc1cc(C(F)(F)F)cc2sc(=O)sc12`, in data set [1], the selectivity ratio came to 4. Besides, the IC50 in data set [2] is 191 µM. The CC50 in data set [3] was > 829 µM.

Take `O=C(CCN1CCOCC1)Nc1cc(C(F)(F)F)cc2sc(=O)sc12`: the selectivity ratio in data set [1] turned out to be 11. Also, the IC50 in data set [2] is 9 µM. Besides, in data set [3], the CC50 turned out to be 104 µM.
